Assay [1] relates to Radical scavenging activity. Nature of the assay: Antioxidant activity assessed as DPPH radical scavenging activity at 50 uM after 60 mins. It counts as functional. For orientation: Loss of DPPH colour is used to gauge radical scavenging.
Assay [2] in a line: Antioxidant activity assessed as inhibition of AAPH-induced lipid peroxidation at 10 uM by uV spectrophotometry. The assay is classed as functional. The method, boiled down: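 Aqueous linoleic acid dispersion (16 mM, 10 µL) in 0.05 M phosphate buffer pH 7.4, prethermostated at 37 °C. Oxidation started under air with AAPH (40 mM solution, 50 µL) and run with 10 µL compound aliquots. The control contained the same DMSO level. The rate of conjugated diene hydroperoxide formation was followed by the rise in absorbance at 234 nm at 37 °C.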

The nature of assay [3]: Antioxidant activity assessed as superoxide anion radical scavenging activity at 10 uM. It counts as functional. The method, boiled down:
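Non-enzymatic superoxide generation from PMS/NADH/air-oxygen, measured by NBT reduction. Compounds preincubated 2 min before NADH was added. Mixture of 3 µM PMS, 78 µM NADH and 25 µM NBT in phosphate buffer pH 7.4, incubated 2 min at room temperature. Absorbance read at 560 nm against a PMS-containing blank. Caffeic acid was the standard.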

Assay [4] has as its system Radical scavenging activity. In words: Antioxidant activity assessed as DPPH radical scavenging activity at 100 uM after 60 mins. It counts as functional. The method, boiled down:
(§1)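 DPPH (0.05 mM) in absolute ethanol; compounds in DMSO added to final 0.1 mM. Mixture shaken vigorously and left 20 min or 60 min. Absorbance read at 517 nm and percent activity calculated. Three replicates, averaged.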

Another assay relates to Glycine max. In words: Inhibition of soybean 5-lipoxygenase at 100 uM by UV-absorbance based enzyme assay. The method, boiled down:
(§2)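 Soybean lipoxygenase (enzyme solution 1/9 × 10^-4 w/v in saline) incubated at room temperature with sodium linoleate and compound in DMSO, in Tris buffer pH 9. Conversion to 13-hydroperoxylinoleic acid recorded at 234 nm and compared with a standard inhibitor.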

Assay [5] in a line: Antioxidant activity assessed as hydroxyl radical scavenging activity at 100 uM. It counts as functional. Put shortly:
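Fe3+/ascorbic acid-generated hydroxyl radicals detected by the Nash method as formaldehyde formed from DMSO oxidation. The mixture held EDTA 0.1 mM, Fe3+ 167 µM, DMSO 33 mM, test compound 0.1 mM and ascorbic acid 10 mM in 50 mM phosphate buffer pH 7.4. Incubated 30 min at 37 °C, then stopped with CCl3COOH (17% w/v). Trolox was the standard.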

A short description of assay [6]: Antioxidant activity assessed as hydrogen peroxide scavenging activity by peroxyoxalate chemiluminescent method. The assay is classed as functional.
The subject of assay [7] is Radical scavenging activity. Nature of the assay: Antioxidant activity assessed as DPPH radical scavenging activity at 50 uM after 20 mins. It counts as functional.
Assay [8] concerns Radical scavenging activity. In words: Antioxidant activity assessed as DPPH radical scavenging activity at 100 uM after 20 mins. The assay is classed as functional. Put shortly:
as §1

Assay [9] can be described thus: Inhibition of soybean 5-lipoxygenase by UV-absorbance based enzyme assay. Set-up: species or system Glycine max. Put shortly:
as §2

As to `COc1ccc(/C=C/C(=O)c2ccccc2O)cc1`, the Activity in assay [1] turned out to be 0%; in [3], 73.7%; in assay [4], 40.8%; in assay [5] it was 100%; in [7], 0%; in assay [8] it was 0%. For the same compound, the inhibition in assay [2] came to 61.6%; in the assay on Glycine max, 5%. In assay [6], the IC50 was 500 µM.
For `O=C(O)/C=C/c1ccc(O)c(O)c1` [CAFFEIC ACID], in [3], the Activity came to 5.5%. Also, in [9], the half-inhibitory concentration (IC50) came out at 600 µM.
As for `COc1ccc(/C=C/C(=O)c2ccccc2O)cc1OC`, the Activity in assay [1] came to 0%; in assay [3], 100%; in [4], 28.5%; in assay [5], 84.1%; in assay [7], 0%; in [8], 6.3%. Besides, the inhibition in [2] came out at 64.6%. Further, the IC50 in assay [6] worked out at 228 µM; in assay [9], 67.5 µM.
`O=C(/C=C/c1ccc(O)c(O)c1)c1c(O)cc(O)cc1O` [3,4,2',4',6'-PENTAHYDROXYCHALCONE]: the inhibition (in assay [2]; in the assay on Glycine max) was 0% each time. Besides, the results for the Activity in assay [4] and in assay [8] were 94.9% and 100%, respectively. Also, the IC50 in assay [6] worked out at 76 µM.
Regarding `COc1cc(OC)c2c(c1)O/C(=C\c1ccc(C)cc1)C2=O`, the Activity came out at 0% in [1]; 97.4% in assay [3]; 29.2% in assay [4]; 100% in [5]; 0% in assay [7]; 8.5% in assay [8]. The inhibition in assay [2] was 72%; with Glycine max, 0%.
With `Cc1c(C)c2c(c(C)c1O)CCC(C)(C(=O)O)O2` (stereo not given), in assay [2], the inhibition came to 63%. Besides, the Activity in [5] turned out to be 73.4%.
As for `COc1ccccc1/C=C/C(=O)c1ccccc1O`, the Activity in assay [1] stood at 0%; in [3] it was 92.1%; in assay [4] it was 57.7%; in assay [5], 100%; in [7], 0%; in [8] it was 11.8%. Moreover, the inhibition in [2] was determined as 43.1%. The IC50 worked out at 599 µM in assay [6] and 100 µM in assay [9].
Turning to `CC(Cc1ccc(O)c(O)c1)C(C)Cc1ccc(O)c(O)c1` (stereo not given) [NORDIHYDROGUAIARETIC ACID], the Activity in [1] amounted to 83%; in assay [4], 83%; in assay [7] it was 84%; in assay [8], 81%. In [9], this compound gave an IC50 of 40 µM.
As to `Cc1ccc(/C=C2\Oc3ccccc3C2=O)cc1`, the Activity in assay [1] amounted to 29.4%; in [3] it was 68.4%; in assay [4], 49.2%; in assay [5] it was 84.5%; in [7], 5.6%; in assay [8] it was 23.9%. Further, the inhibition came to 43.1% in [2] and 32.4% in the assay with Glycine max. Further, in assay [6], the IC50 is 2010 µM.
In the case of `COc1cccc(/C=C/C(=O)c2ccccc2O)c1`, the Activity worked out at 0% in assay [1]; 97.4% in assay [3]; 34.6% in assay [4]; 57% in assay [5]; 0% in assay [7]; 0% in assay [8]. Also, the inhibition stood at 75.8% in assay [2] and 36.4% in the assay on Glycine max. The IC50 in [6] amounted to 940 µM.
On to `O=c1c(O)c(-c2ccc(O)c(O)c2)oc2cc(O)cc(O)c12` [QUERCETIN], for which, in assay [6], the IC50 stood at 162 µM.
Turning to `COc1cc(OC)c2c(c1)O/C(=C\c1ccccc1OC)C2=O`, the Activity in assay [1] worked out at 0%; in [3] it was 55.3%; in assay [4], 30.8%; in assay [5], 77.9%; in assay [7], 4.2%; in [8], 1.8%. In addition, the inhibition in assay [2] is 87.1%. For the same compound, the 50% inhibitory concentration (IC50) is 2400 µM in [6] and 100 µM in assay [9].
With `COc1cc(O)c(C(=O)/C=C/c2ccc(OC)c(OC)c2)c(OC)c1`, the Activity in assay [1] is 0%; in assay [3], 86.8%; in [4], 20.8%; in [5], 42.2%; in assay [7], 0%; in [8] it was 12.9%. The results for the inhibition (in [2]; with Glycine max) were 73.6% and 1.6%, respectively. Also, the concentration for half-maximal inhibition (IC50) in assay [6] amounted to 88 µM.
Turning to `COc1cc(O)c(C(=O)/C=C/c2ccc(C)cc2)c(OC)c1`, the Activity amounted to 0% in [1]; 100% in assay [3]; 24.6% in assay [4]; 100% in assay [5]; 0% in assay [7]; 9.6% in assay [8]. Moreover, the inhibition in [2] was found to be 100%. Further, the IC50 in [6] came out at 665 µM; in assay [9] it was 53 µM.
Consider `COc1ccc(/C=C2\Oc3ccccc3C2=O)cc1` [4'-METHOXY-AURONE], for which the Activity in assay [1] was 0%; in assay [3], 81.6%; in assay [4], 23.8%; in [5], 76.4%; in [7], 13.9%; in assay [8], 5.1%. Moreover, in [2], the inhibition was 64.6%. For the same compound, the IC50 in assay [6] is 291 µM; in assay [9], 70 µM.
On to `COCOc1cc(O)c(C(=O)/C=C/c2ccc(OCOC)c(OCOC)c2)c(OCOC)c1`, for which the Activity stood at 0% in assay [1]; 50% in assay [3]; 65.4% in [4]; 100% in [5]; 5.6% in assay [7]; 42.6% in assay [8]. Also, the inhibition in assay [2] was found to be 77.1%; in the assay with Glycine max it was 14.1%.
For the compound `O=C1/C(=C/c2ccc(Cl)cc2)Oc2ccccc21`, the Activity in assay [1] is 10.3%; in assay [3], 89.5%; in assay [4], 76.2%; in [5], 0%; in assay [7], 11.1%; in assay [8], 49.3%. Also, the inhibition in [2] came to 46.4%; with Glycine max, 26.4%. Moreover, the IC50 in assay [6] stood at 4140 µM.
`COCOc1cc(OCOC)c2c(c1)O/C(=C\c1ccc(OCOC)c(OCOC)c1)C2=O` had an inhibition in the assay with Glycine max of 0%.
Consider `O=C1/C(=C/c2ccc(O)c(O)c2)Oc2cc(O)cc(O)c21`, for which the inhibition in [2] amounted to 77.8%; in the assay on Glycine max it was 0%. Also, the Activity in assay [4] turned out to be 97.7%; in assay [8] it was 84.9%.
Regarding `COc1cc(OC)c2c(c1)O/C(=C\c1ccc(Cl)cc1)C2=O`, the Activity in assay [1] was 0%; in [3] it was 84.2%; in [4], 20.8%; in [5] it was 91.5%; in assay [7] it was 0%; in assay [8] it was 6.3%. The inhibition was 82.9% in [2] and 7.8% with Glycine max.
On to `COc1ccc(/C=C2\Oc3ccccc3C2=O)cc1OC` [3',4'-DIMETHOXY-AURONE], for which, in assay [2], the inhibition is 53.3%. The Activity in assay [3] turned out to be 97.4%; in assay [5], 76.7%. Also, the IC50 in [6] turned out to be 44 µM.
For the compound `COc1cc(O)c(C(=O)/C=C/c2ccccc2OC)c(OC)c1`, the Activity in assay [1] was determined as 5.9%; in assay [3], 89.5%; in assay [4], 47.7%; in [5] it was 0%; in assay [7], 9.7%; in assay [8], 15.1%. For the same compound, the results for the inhibition (in [2]; in the assay with Glycine max) were 68.4% and 20%, respectively. Also, in assay [6], the IC50 turned out to be 503 µM.
Regarding `COc1cccc(/C=C2\Oc3ccccc3C2=O)c1` [3'-METHOXY-AURONE], the Activity turned out to be 0% in assay [1]; 50% in [3]; 83.8% in [4]; 57.8% in assay [5]; 11.1% in assay [7]; 87.9% in assay [8]. Moreover, the inhibition in assay [2] amounted to 62.3%; in the assay on Glycine max, 34.9%. Besides, the IC50 in [6] stood at 1990 µM.
As for `CC1=C(/C=C/C(C)=C/C=C/C(C)=C/C=C/C=C(C)/C=C/C=C(C)/C=C/C2=C(C)CCCC2(C)C)C(C)(C)CCC1` [BETA CAROTENE], the IC50 in assay [6] amounted to 16.9 µM.
`COc1ccc(/C=C/C(=O)c2c(O)cc(OC)cc2OC)cc1` [FLAVOKAWAIN A]: the Activity in [1] stood at 0%; in assay [3] it was 50%; in assay [4], 40.8%; in [5], 78.7%; in [7] it was 0%; in assay [8], 6.3%. Further, the inhibition in [2] was found to be 80.9%; with Glycine max, 2.3%. For the same compound, the IC50 in assay [6] is 456 µM.
In the case of `COc1ccccc1/C=C1\Oc2ccccc2C1=O` [(Z)-2'-METHOXYAURONE], the Activity in assay [1] is 0%; in [3], 73.7%; in [4], 43.1%; in assay [5], 100%; in [7] it was 4.2%; in assay [8], 25%. Also, the inhibition in [2] turned out to be 71.1%; in the assay on Glycine max, 39.9%. The IC50 in assay [6] was 466 µM.

By inhibition is commonly meant the change of the read-out against control, counted positive when it falls. The term IC50 denotes the midpoint of a concentration-inhibition curve.

These data come from ChEMBL document CHEMBL1152681, “Natural and synthetic 2'-hydroxy-chalcones and aurones: synthesis, characterization and evaluation of the antioxidant and soybean lipoxygenase inhibitory activity” (Bioorg Med Chem, 2009).
